Data as given in ChEMBL document CHEMBL2016444, “Discovery of novel 2-piperidinol-3-(arylsulfonyl)quinoxalines as phosphoinositide 3-kinase α (PI3Kα) inhibitors” (Bioorg Med Chem, 2012).
Activity calls are given as the source filed them. The rule behind the calls is not given here.

Experiments:
[1] = test system: A549; assay: Cytotoxicity against human A549 cells after 72 hrs by MTT assay; format: functional, cell-based; settings: A549, 72 h
How it was run: (§1)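 Cells grown in RPMI-1640 with heat-inactivated 10% FBS, penicillin 100 units/mL, streptomycin, 37 °C, 20% O₂, 5% CO₂. Compounds from 10.0 mg/mL DMSO stocks, diluted. Cells plated 24 h, then exposed to a range of concentrations for 72 h; viable cells read by MTT kit per manufacturer's instructions.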

[2] = test system: HL-60; assay: Cytotoxicity against human HL60 cells after 72 hrs by MTT assay; format: functional, cell-based; settings: HL-60, 72 h; how it was run: as §1
[3] = test system: KB; assay: Cytotoxicity against human KB cells after 72 hrs by MTT assay; format: functional, cell-based; how it was run: as §1
[4] = test system: PC-3; assay: Cytotoxicity against human PC3 cells after 72 hrs by MTT assay; format: functional, cell-based; settings: PC-3, 72 h; how it was run: as §1
[5] = molecular target: T1, Phosphatidylinositol 4,5-bisphosphate 3-kinase catalytic subunit alpha isoform (Homo sapiens, UniProt P42336); assay: Inhibition of PI3Kalpha using diC8-PI(4,5)P2 as substrate after 3 hrs by competitive fluorescence polarization assay
T1 sequence (P42336 whole entry, canonical isoform): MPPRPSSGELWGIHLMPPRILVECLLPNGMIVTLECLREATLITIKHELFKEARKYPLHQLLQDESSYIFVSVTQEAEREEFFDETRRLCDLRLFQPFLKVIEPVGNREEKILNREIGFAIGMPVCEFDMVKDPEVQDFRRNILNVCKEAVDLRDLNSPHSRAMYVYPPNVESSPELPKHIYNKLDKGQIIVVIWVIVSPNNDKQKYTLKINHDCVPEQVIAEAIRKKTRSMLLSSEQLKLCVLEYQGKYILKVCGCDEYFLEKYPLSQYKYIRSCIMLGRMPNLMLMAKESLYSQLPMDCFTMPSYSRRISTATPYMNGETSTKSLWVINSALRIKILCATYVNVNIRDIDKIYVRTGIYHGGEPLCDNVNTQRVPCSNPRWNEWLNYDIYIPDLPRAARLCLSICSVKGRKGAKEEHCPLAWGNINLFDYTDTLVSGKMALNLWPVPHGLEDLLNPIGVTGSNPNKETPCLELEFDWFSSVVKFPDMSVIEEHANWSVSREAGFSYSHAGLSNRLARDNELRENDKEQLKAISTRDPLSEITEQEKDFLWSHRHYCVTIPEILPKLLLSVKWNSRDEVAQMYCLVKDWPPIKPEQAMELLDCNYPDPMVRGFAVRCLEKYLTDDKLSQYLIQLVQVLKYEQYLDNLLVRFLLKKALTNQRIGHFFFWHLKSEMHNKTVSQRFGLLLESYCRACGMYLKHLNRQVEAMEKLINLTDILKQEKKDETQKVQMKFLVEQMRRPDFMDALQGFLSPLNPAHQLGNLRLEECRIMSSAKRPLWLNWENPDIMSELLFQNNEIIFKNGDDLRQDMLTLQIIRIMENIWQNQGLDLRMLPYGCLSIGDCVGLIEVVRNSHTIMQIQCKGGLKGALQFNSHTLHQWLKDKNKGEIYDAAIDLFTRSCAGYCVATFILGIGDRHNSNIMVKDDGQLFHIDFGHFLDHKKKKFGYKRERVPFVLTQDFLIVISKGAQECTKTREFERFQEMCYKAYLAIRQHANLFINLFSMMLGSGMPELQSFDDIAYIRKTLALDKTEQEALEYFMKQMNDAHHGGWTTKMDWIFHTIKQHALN
How it was run: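 Competitive fluorescence polarization. Buffer includes MgCl₂ and 10 mM DTT, with diC₈-PI(4,5)P₂ as substrate. Incubated 3 h at room temperature, then quenched with chelators. Phosphoinositide binding protein and a fluorophore-labeled phosphoinositide tracer were added, and samples equilibrated 1 h in the dark before reading.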

[6] = test system: HCT-116; assay: Cytotoxicity against human HCT116 cells after 72 hrs by MTT assay; format: functional, cell-based; settings: HCT-116, 72 h; how it was run: as §1
[7] = molecular target: T1, Phosphatidylinositol 4,5-bisphosphate 3-kinase catalytic subunit alpha isoform; assay: Inhibition of PI3Kalpha-mediated AKT Ser473 phosphorylation in human PC3 cells at 10 uM after 3 hrs by Western blot analysis; format: cell-based; settings: PC-3
How it was run: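 PC3 cells exposed to compound for 3 h. Lysates run on SDS–PAGE and probed for pAkt Ser473 by Western blot, with actin as internal control.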

[8] = molecular target: T1, Phosphatidylinositol 4,5-bisphosphate 3-kinase catalytic subunit alpha isoform; assay: Ratio of IC50 for WR1 to compound IC50 for PI3Kalpha using diC8-PI(4,5)P2 as substrate after 3 hrs by competitive fluorescence polarization assay

Row | Compound | IC50 [1] | IC50 [2] | IC50 [3] | IC50 [4] | IC50 [5] | IC50 [6] | inhibition [7] | Ratio IC50 [8]
1 | O=S(=O)(c1ccc(Br)cc1)c1nc2ccccc2nc1N1CCC(O)CC1 | 0.95 µM | 0.34 µM | 2.32 µM | 2.02 µM | 0.025 µM | 1.65 µM | Active | 
2 | COc1ccc(S(=O)(=O)c2nc3ccccc3nc2N2CCCC(O)C2)cc1 (stereo unspecified) | 2.18 µM | 3.05 µM | 2.12 µM | 3.41 µM |  | 3.52 µM |  | 
3 | O=S(=O)(c1ccc(Br)cc1)c1nc2ccccc2nc1N1CCc2ccccc2C1 | > 50 µM | 2.61 µM | > 50 µM | > 50 µM |  | > 50 µM |  | 
4 | O=S(=O)(c1ccccc1)c1nc2ccccc2nc1N1CCCC(O)C1 (stereo unspecified) | 0.31 µM | 3.02 µM | 3.59 µM | 2.1 µM |  | 1.39 µM |  | 
5 | COc1ccc(S(=O)(=O)c2nc3ccccc3nc2N2CCCC2)cc1 | > 50 µM | 16 µM | > 50 µM | > 50 µM |  | > 50 µM |  | 
6 | O=S(=O)(c1ccc(Br)cc1)c1nc2ccccc2nc1N1CCCC1 | > 50 µM | 6.07 µM | > 50 µM | > 50 µM |  | 37.7 µM |  | 
7 | Cc1ccc(S(=O)(=O)c2nc3ccccc3nc2N2CCC(O)CC2)cc1 | 4.02 µM | 4.05 µM | 6.14 µM | 9.52 µM |  | 5.44 µM |  | 
8 | O=S(=O)(c1ccc(F)cc1)c1nc2ccccc2nc1N1CCCC1 | 31.1 µM | 12.8 µM | 30.1 µM | 12.4 µM |  | 20.6 µM |  | 
9 | O=S(=O)(c1ccccc1)c1nc2ccccc2nc1N1CCC(O)CC1 | 2.06 µM | 2.9 µM | 5.36 µM | 4.98 µM | 0.079 µM | 1.87 µM |  | 6
10 | COc1ccc(S(=O)(=O)c2nc3ccccc3nc2N2CCc3ccccc3C2)cc1 | > 50 µM | 3.69 µM | > 50 µM | > 50 µM |  | 22.1 µM |  | 
11 | Cc1ccc(S(=O)(=O)c2nc3ccccc3nc2N2CCCC2)cc1 | > 50 µM | 9.72 µM | > 50 µM | > 50 µM |  | > 50 µM |  | 
12 | O=S(=O)(c1ccccc1)c1nc2ccccc2nc1N1CCCC1 | 34.8 µM | 3.46 µM | 35.8 µM | 20.8 µM | 21.8 µM | 24.2 µM |  | 
13 | O=S(=O)(c1ccccc1)c1nc2ccccc2nc1N1CCc2ccccc2C1 | 19.8 µM | 0.88 µM | 26.3 µM | 5.01 µM | > 50 µM | 18.7 µM |  | 
14 | Cc1ccc(S(=O)(=O)c2nc3ccccc3nc2N2CCCC(O)C2)cc1 (stereo unspecified) | 1.35 µM | 6.08 µM | 6.08 µM | 5.33 µM |  | 3.27 µM |  | 
15 | O=S(=O)(c1ccc(F)cc1)c1nc2ccccc2nc1N1CCc2ccccc2C1 | 22.9 µM | 4.08 µM | 35.4 µM | 9.23 µM |  | 16.6 µM |  | 
16 | COc1ccc(S(=O)(=O)c2nc3ccccc3nc2N2CCC(O)CC2)cc1 | 5.11 µM | 3.23 µM | 8.06 µM | 9.73 µM |  | 4.69 µM |  | 
17 | O=S(=O)(c1ccc(F)cc1)c1nc2ccccc2nc1N1CCC(O)CC1 | 20.2 µM | 1.45 µM | 9.58 µM | 2.01 µM |  | 1.34 µM |  | 
18 | O=S(=O)(c1ccccc1)c1nc2ccccc2nc1N1CCOCC1 | 12.6 µM | 4.47 µM |  | 18.9 µM | 0.44 µM | 5.35 µM |  | 
19 | O=S(=O)(c1ccc(F)cc1)c1nc2ccccc2nc1N1CCCC(O)C1 (stereo unspecified) | 8.17 µM | 2.62 µM | 18.3 µM | 2.13 µM |  | 5.5 µM |  | 
20 | Cc1ccc(S(=O)(=O)c2nc3ccccc3nc2N2CCc3ccccc3C2)cc1 | > 50 µM | 3.61 µM | 32.1 µM | 22.4 µM |  | 39 µM |  | 
21 | O=S(=O)(c1ccc(Br)cc1)c1nc2ccccc2nc1N1CCCC(O)C1 (stereo unspecified) | 2.1 µM | 3.43 µM | 3.72 µM | 3.69 µM |  | 2.11 µM |  | 
